From ChEMBL document CHEMBL4364291, “Benzylideneacetone Derivatives Inhibit Osteoclastogenesis and Activate Osteoblastogenesis Independently Based on Specific Structure-Activity Relationship” (J Med Chem, 2019)
Activity calls are given as the source filed them. The calls are words filed in the database; no cut-off is given here.

Columns and labels:
MC3T3-E1 [1] = assay: Osteo-blastogenic activity in mouse MC3T3-E1 cells assessed as stimulation of ALP activity at 10 uM supplemented with fresh medium every 3 to 4 days and measured after 14 days relative to control; format: functional
Summary of the method: (§1)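 MC3T3-E1 subclone 4 osteoblastic cells were grown in α-MEM at 37 °C under 5% CO2 with compound present during differentiation. ALP activity was read 14 d after induction and expressed as % of untreated cells. Values are mean ± SD of three independent experiments.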

MC3T3-E1 [2] = assay: Osteo-blastogenic activity in mouse MC3T3-E1 cells assessed as stimulation of ALP activity at 50 uM supplemented with fresh medium every 3 to 4 days and measured after 14 days relative to control; format: functional; summary of the method: as §1
[3] = Inhibition of M-CSF/RANKL-induced osteoclast differentiation in C57BL/6 mouse bone marrow macrophage assessed as reduction in multinucleated TRAP+ cells incubated for 6 days with fresh media replacement on day 3 and measured on day 6 by TRAP staining-based microscopic analysis; format: functional, cell-based; conditions: C57BL/6, BMDM
Summary of the method: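 BMM came from femur and tibia marrow of 5–8-week-old male C57BL/6 mice and were purified over lymphocyte separation medium. Cells, 1 × 10^5 per well, were grown in α-MEM/10% FBS with M-CSF (60 ng/mL) and RANKL (150 ng/mL) for 6 d, medium changed day 3. Compound range was 0.01−100 μM. TRAP+ multinucleated cells were counted on day 6.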

Mus musculus [4] = assay: Antiosteoporotic activity in ddY mouse model of OVX-induced osteoporosis assessed as increase in ratio of bone volume/trabecular volume in femur bone at 10 mg/kg, po administered once daily via gavage for 4 weeks by microcomputed tomographic analysis; format: functional, organism-based
Summary of the method: (§2)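 Female ddY mice were ovariectomized. Oral gavage began 1 week after surgery and ran once daily for 28 d. Vehicle was 300 μL PBS containing 0.5% (v/v) DMSO, also given to sham and OVX controls. Mice were then euthanized and femur and tibia fixed for CT imaging. Values are mean ± SD of four mice.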

Mus musculus [5] = assay: Antiosteoporotic activity in ddY mouse model of OVX-induced osteoporosis assessed as increase in femur bone mineral density at 10 mg/kg, po administered once daily via gavage for 4 weeks by microcomputed tomographic analysis; format: functional, organism-based; summary of the method: as §2
BMDM [6] = assay: Effect on NFkappaB expression in M-CSF induced C57BL/6 mouse bone marrow macrophages at 10 uM measured over 5 days by Western blot analysis; format: functional, cell-based
Summary of the method: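 C57BL/6 BMM were proliferated with M-CSF alone without RANKL and treated at 0.5 or 10 μM. NF-κB expression was followed over time by Western blot.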

Mus musculus [7] = assay: Antiosteoporotic activity in ddY mouse model of OVX-induced osteoporosis assessed as increase in trabecular number in femur bone at 10 mg/kg, po administered once daily via gavage for 4 weeks by microcomputed tomographic analysis; format: functional, organism-based; summary of the method: as §2
Mus musculus [8] = assay: Antiosteoporotic activity in ddY mouse model of OVX-induced osteoporosis assessed as increase in new bone volume in femur bone at 10 mg/kg, po administered once daily via gavage for 4 weeks by microcomputed tomographic analysis; format: functional, organism-based; summary of the method: as §2
Mus musculus [9] = assay: Antiosteoporotic activity in ddY mouse model of OVX-induced osteoporosis assessed as increase in cross-sectional thickness in femur bone at 10 mg/kg, po administered once daily via gavage for 4 weeks by microcomputed tomographic analysis; format: functional, organism-based; summary of the method: as §2
[10] = Cytotoxicity against mouse RAW264.7 cells after 24 hrs by MTT assay; format: cell-based; conditions: read-out: LD50
Summary of the method: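 RAW264.7 macrophages (preosteoclast line) were kept in DMEM at 37 °C under 5% CO2 and tested without RANKL. MTT read-out of growth and survival, expressed as LD50.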

BMDM [11] = assay: Suppression of NFATc1 expression in M-CSF induced C57BL/6 mouse bone marrow macrophages at 10 uM measured over 5 days by Western blot analysis; format: functional, cell-based
Summary of the method: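 C57BL/6 BMM were kept proliferating with M-CSF in the absence of RANKL and treated with compound (0.5 or 10 μM). NFATc1 expression was followed over the culture period by Western blot.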

BMDM [12] = assay: Inhibition of RANKL-induced osteoclastogenesis in C57BL/6 mouse bone marrow macrophages assessed as increase in NFkappaB expression at 10 uM measured over 5 days by Western blot analysis; format: functional, cell-based
Summary of the method: (§3)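 C57BL/6 BMM were grown with M-CSF plus RANKL over the course of osteoclastogenesis, treated at 0.5 or 10 μM. NF-κB and NFATc1 were followed by Western blot. The negative control was M-CSF only.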

BMDM [13] = assay: Inhibition of RANKL-induced osteoclastogenesis in C57BL/6 mouse bone marrow macrophages assessed as reduction in NFATc1 expression at 10 uM measured over 5 days by Western blot analysis; format: functional, cell-based; summary of the method: as §3
HCT-116 = assay: Antiproliferative activity against human HCT116 cells after 24 hrs by MTT assay; format: functional; conditions: HCT-116, 24 h, read-out: LD50 (the source's name)
Summary of the method: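 Cells were maintained in DMEM at 37 °C under 5% CO2. Growth and survival were estimated by MTT assay, and the value is reported as LD50.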

[14] = Toxicity in ddY mouse model of OVX-induced osteoporosis assessed as increase in body weight at 10 mg/kg, po administered once daily via gavage for 4 weeks measured 5 weeks post OVX-challenge; format: organism-based; conditions: in vivo, 840 h
Summary of the method: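 Dosing of ddY mice began one week after ovariectomy: compound in 300 μL of 0.5% (v/v) DMSO-containing PBS by gavage once daily for 28 d. OVX and sham controls received vehicle. Body weight was compared with sham control 5 weeks after OVX.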

Mus musculus [15] = assay: Antiosteoporotic activity in ddY mouse model of OVX-induced osteoporosis assessed as increase in trabecular thickness in femur bone at 10 mg/kg, po administered once daily via gavage for 4 weeks by microcomputed tomographic analysis; format: functional, organism-based; summary of the method: as §2
Mus musculus [16] = assay: Antiosteoporotic activity in ddY mouse model of OVX-induced osteoporosis assessed as reduction in trabecular separation in femur bone at 10 mg/kg, po administered once daily via gavage for 4 weeks by microcomputed tomographic analysis; format: functional, organism-based; summary of the method: as §2
MC3T3-E1 [17] = assay: Osteo-blastogenic activity in mouse MC3T3-E1 cells assessed as stimulation of ALP activity at 1 uM supplemented with fresh medium every 3 to 4 days and measured after 14 days relative to control; format: functional; summary of the method: as §1
[18] = target: Isopentenyl-diphosphate Delta-isomerase 1 (Rattus norvegicus, UniProt O35760); assay: Inhibition of isopentenyl diphosphate isomerase in Sprague-Dawley rat liver S100 fraction preincubated for 10 min followed by MVA addition by HPLC analysis
Sequence of Isopentenyl-diphosphate Delta-isomerase 1 (O35760 whole entry): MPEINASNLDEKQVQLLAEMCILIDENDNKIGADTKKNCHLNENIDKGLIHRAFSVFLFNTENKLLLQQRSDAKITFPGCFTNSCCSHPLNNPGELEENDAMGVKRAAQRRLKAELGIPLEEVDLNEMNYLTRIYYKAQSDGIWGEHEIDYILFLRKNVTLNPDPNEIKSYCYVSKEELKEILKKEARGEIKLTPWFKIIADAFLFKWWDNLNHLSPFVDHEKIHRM

| SMILES | Activity (MC3T3-E1 [1]) [%] | Activity (MC3T3-E1 [2]) [%] | IC50 [3] [µM] | further results |
| --- | --- | --- | --- | --- |
| O=C(O)Cc1ccc(O)c(O)c1 [3,4-DIHYDROXYPHENYLACETIC ACID] | 120 | 170 | 75 | – |
| COC(=O)Cc1ccc(O)c(O)c1 | 100 | 130 | 80 | – |
| COc1cc(/C=C/C(C)=O)ccc1O [DEHYDROZINGERONE] | 110 | 600 | 7.5 | Activity (Mus musculus [4]): Active; Activity (Mus musculus [5]): Active; Activity (BMDM [6]): inactive; Activity (Mus musculus [7]): Active; Activity (Mus musculus [8]): Active; Activity (Mus musculus [9]): Active; CC50 at 24 h [10]: > 5000 µM; Activity (BMDM [11]): Active; inhibition (BMDM [12]): Active; inhibition (BMDM [13]): Active; CC50 (HCT-116): 310 µM; Activity [14]: Toxic; Activity (Mus musculus [15]): Active; Activity (Mus musculus [16]): Active |
| O=C(/C=C/c1ccc(O)c(O)c1)O[C@@H]1C[C@](O)(C(=O)O)C[C@@H](O)[C@H]1O [CHLOROGENIC ACID] | 110 | 150 | 86 | – |
| O=Cc1ccc(O)c(O)c1 [PROTOCATECHUALDEHYDE] | 110 | 140 | 15 | – |
| O=C(O)/C=C/c1ccccc1 [CINNAMIC ACID] | 100 | 110 | > 100 | – |
| CC[C@H](C)[C@H](NC(=O)[C@H](CCC(=O)O)NC(=O)[C@H](CO)NC(=O)[C@@H](NC(=O)[C@@H](N)CO)C(C)C)C(=O)N[C@@H](CCC(N)=O)C(=O)N[C@@H](CC(C)C)C(=O)N[C@@H](CCSC)C(=O)N[C@@H](Cc1cnc[nH]1)C(=O)N[C@@H](CC(N)=O)C(=O)N[C@@H](CC(C)C)C(=O)NCC(=O)N[C@@H](CCCCN)C(=O)N[C@@H](Cc1cnc[nH]1)C(=O)N[C@@H](CC(C)C)C(=O)N[C@@H](CC(N)=O)C(=O)N[C@@H](CO)C(=O)N[C@@H](CCSC)C(=O)N[C@@H](CCC(=O)O)C(=O)N[C@@H](CCCNC(=N)N)C(=O)N[C@H](C(=O)N[C@@H](CCC(=O)O)C(=O)N[C@@H](Cc1c[nH]c2ccccc12)C(=O)N[C@@H](CC(C)C)C(=O)N[C@@H](CCCNC(=N)N)C(=O)N[C@@H](CCCCN)C(=O)N[C@@H](CCCCN)C(=O)N[C@@H](CC(C)C)C(=O)N[C@@H](CCC(N)=O)C(=O)N[C@@H](CC(=O)O)C(=O)N[C@H](C(=O)N[C@@H](Cc1cnc[nH]1)C(=O)N[C@@H](CC(N)=O)C(=O)N[C@@H](Cc1ccccc1)C(=O)O)C(C)C)C(C)C [TERIPARATIDE] | – | – | – | Activity (MC3T3-E1 [17]): 140% |
| CC(=O)/C=C/c1ccc(O)c(F)c1 | 100 | 100 | 8.3 | – |
| CC(=O)/C=C/c1ccc(O)cc1 | 110 | 150 | 32 | – |
| O=C(O)Cc1ccccc1 [PHENYLACETIC ACID] | 120 | 110 | > 100 | – |
| CC(=O)/C=C/c1ccc(C)c(O)c1 | 100 | 130 | 5.9 | – |
| NCCCC(O)(P(=O)(O)O)P(=O)(O)O [ALENDRONATE SODIUM] | – | – | 3.7 | Activity (Mus musculus [4]): Active; Activity (Mus musculus [5]): Active; Activity (Mus musculus [7]): Active; Activity (Mus musculus [8]): Active; Activity (Mus musculus [9]): Active; IC50 [18]: 1.7 µM; Activity (Mus musculus [15]): inactive; Activity (Mus musculus [16]): Active |
| CC(=O)/C=C/c1ccc(OC(C)C)c(O)c1 | 100 | 94 | 24 | – |
| CC(=O)/C=C/c1ccc(OCc2ccccc2)c(O)c1 | 130 | 140 | 19 | – |
| O=C(O)c1ccc(O)c(O)c1 [PROTOCATECHUIC ACID] | 100 | 140 | 89 | – |
| Cc1ccc(/C=C/C(N)=O)cc1O | 110 | 120 | 15 | – |
| CC(=O)/C=C/c1ccc(F)c(O)c1 | 100 | 100 | 15 | – |
| O=C(/C=C/c1ccc(O)c(O)c1)O[C@@H]1C[C@@](O)(C(=O)O)C[C@@H](O)[C@@H]1O | 120 | 170 | 48 | – |
| O=C(O)/C=C/c1ccc(O)c(O)c1 [CAFFEIC ACID] | 120 | 130 | 41 | – |
| COC(=O)c1ccc(O)c(O)c1 [METHYL PROTOCATECHUATE] | 110 | 100 | 78 | – |
| C=CCOc1ccc(/C=C/C(C)=O)cc1O | 120 | 140 | 18 | – |
| NC(=O)/C=C/c1ccc(F)c(O)c1 | 110 | 120 | 25 | – |
